How the values were obtained:
ER^LRR [1] = test: Pull-down assay with 6xHis-tagged ER^LRR; format: binding, Arabidopsis; conditions: Ni resin, SDS-PAGE, Coomassie blue; without TMM^LRR
Procedure, shortened: (§1)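 Purified C-terminal 6xHis-tagged receptor LRR, from High Five cells, was mixed with excess EPF-family peptide and Ni resin for 30 min on ice. The resin was washed four times in 25 mM Tris pH 8.0, 250 mM NaCl, 15 mM imidazole, then heated 5 min at 100°C in SDS loading buffer. Bound protein was detected by SDS-PAGE with Coomassie staining.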

ERL1^LRR [2] = test: Pull-down assay with 6xHis-tagged ERL1^LRR; format: binding, Arabidopsis; conditions: Ni resin, SDS-PAGE, Coomassie blue; without TMM^LRR
Procedure, shortened: as §1

ERL2^LRR [3] = test: Pull-down assay with 6xHis-tagged ERL2^LRR; format: binding, Arabidopsis; conditions: Ni resin, SDS-PAGE, Coomassie blue; without TMM^LRR
Procedure, shortened: as §1

ER^LRR [4] = test: Gel filtration assay with ER^LRR; format: binding, Arabidopsis; conditions: 10 mM Bis-Tris pH 6.0, 100 mM NaCl; incubated 30 min at 4°C
Procedure, shortened: (§2)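 LRR ectodomains were expressed in High Five insect cells by baculovirus at 22°C; for complexes, the ERf and TMM viruses were added together. Protein was purified from the supernatant by Ni-NTA and then size exclusion. Receptor and EPF-family peptide were mixed, held 30 min at 4°C, then run on Superdex 200 in 10 mM Bis-Tris pH 6.0, 100 mM NaCl. Fractions were analysed by SDS-PAGE with Coomassie staining.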

ERL1^LRR [5] = test: Gel filtration assay with ERL1^LRR; format: binding, Arabidopsis; conditions: 10 mM Bis-Tris pH 6.0, 100 mM NaCl; incubated 30 min at 4°C
Procedure, shortened: as §2

ERL2^LRR [6] = test: Gel filtration assay with ERL2^LRR; format: binding, Arabidopsis; conditions: 10 mM Bis-Tris pH 6.0, 100 mM NaCl; incubated 30 min at 4°C
Procedure, shortened: as §2

ERL1^LRR [7] = test: Biochemical assay of EPFL8 interaction; format: binding, Arabidopsis; conditions: Supplemental Fig. S11
ERL1^LRR–TMM^LRR complex [8] = test: Gel filtration assay with ERL1^LRR–TMM^LRR complex; format: binding, Arabidopsis; conditions: 10 mM Bis-Tris pH 6.0, 100 mM NaCl; incubated 30 min at 4°C
Procedure, shortened: as §2

ER^LRR–TMM^LRR complex [9] = test: Ligand competition assay, ER^LRR–TMM^LRR; format: binding, Arabidopsis; conditions: 10 µM EPF2-6xHis or EPF1-6xHis, increasing concentrations of EPFL9, 1 h at 4°C
Procedure, shortened: (§3)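 The ERf–TMM LRR complex was coexpressed in High Five cells and purified by Ni-NTA and gel filtration. It was incubated with 10 µM His-tagged EPF peptide, with or without varying concentrations of competing peptide, for 1 h at 4°C with gentle agitation. The mixture was then passed over Ni beads and washed four times. Eluate was boiled 5 min at 100°C in SDS loading buffer and read by SDS-PAGE with Coomassie staining.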

ERL1^LRR–TMM^LRR complex [10] = test: Ligand competition assay, ERL1^LRR–TMM^LRR; format: binding, Arabidopsis; conditions: 10 µM EPF2-6xHis or EPF1-6xHis, increasing concentrations of EPFL9, 1 h at 4°C
Procedure, shortened: as §3

ERL1^LRR–TMM^LRR complex [11] = target: T1, ERL1^LRR–TMM^LRR complex (Arabidopsis thaliana, UniProt C0LGW6;Q9SSD1); test: ITC
T1 sequence 1: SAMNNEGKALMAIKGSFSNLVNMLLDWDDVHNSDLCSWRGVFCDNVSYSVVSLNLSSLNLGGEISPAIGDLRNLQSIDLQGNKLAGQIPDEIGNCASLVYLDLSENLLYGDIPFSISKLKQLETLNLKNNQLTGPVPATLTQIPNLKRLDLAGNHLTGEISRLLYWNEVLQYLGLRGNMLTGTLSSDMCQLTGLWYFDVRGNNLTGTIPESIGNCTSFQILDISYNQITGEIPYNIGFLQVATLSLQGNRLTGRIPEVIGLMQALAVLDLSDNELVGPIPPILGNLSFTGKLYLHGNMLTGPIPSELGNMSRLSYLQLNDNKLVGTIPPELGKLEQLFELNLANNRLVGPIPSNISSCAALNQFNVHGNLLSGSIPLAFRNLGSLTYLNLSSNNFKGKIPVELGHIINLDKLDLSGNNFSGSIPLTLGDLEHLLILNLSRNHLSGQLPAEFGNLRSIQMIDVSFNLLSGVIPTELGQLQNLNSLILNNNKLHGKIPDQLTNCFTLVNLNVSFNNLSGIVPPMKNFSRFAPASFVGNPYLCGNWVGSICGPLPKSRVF
T1 sequence 2: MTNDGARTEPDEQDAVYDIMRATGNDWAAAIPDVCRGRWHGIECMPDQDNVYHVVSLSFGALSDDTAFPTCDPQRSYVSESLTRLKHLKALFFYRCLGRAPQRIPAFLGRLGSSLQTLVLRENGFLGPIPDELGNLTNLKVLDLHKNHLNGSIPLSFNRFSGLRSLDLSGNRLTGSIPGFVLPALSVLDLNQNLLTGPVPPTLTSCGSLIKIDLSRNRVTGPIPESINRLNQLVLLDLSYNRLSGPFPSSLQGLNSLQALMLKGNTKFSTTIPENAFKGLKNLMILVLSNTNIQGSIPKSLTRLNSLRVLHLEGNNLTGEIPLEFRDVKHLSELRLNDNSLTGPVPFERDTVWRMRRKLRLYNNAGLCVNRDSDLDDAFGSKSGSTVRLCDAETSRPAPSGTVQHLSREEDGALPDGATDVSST

[12] = target: T2, ER^LRR, extracellular LRR domain of ERECTA (ER) (Arabidopsis thaliana, UniProt Q42371 24-580); test: pull-down
T2 sequence: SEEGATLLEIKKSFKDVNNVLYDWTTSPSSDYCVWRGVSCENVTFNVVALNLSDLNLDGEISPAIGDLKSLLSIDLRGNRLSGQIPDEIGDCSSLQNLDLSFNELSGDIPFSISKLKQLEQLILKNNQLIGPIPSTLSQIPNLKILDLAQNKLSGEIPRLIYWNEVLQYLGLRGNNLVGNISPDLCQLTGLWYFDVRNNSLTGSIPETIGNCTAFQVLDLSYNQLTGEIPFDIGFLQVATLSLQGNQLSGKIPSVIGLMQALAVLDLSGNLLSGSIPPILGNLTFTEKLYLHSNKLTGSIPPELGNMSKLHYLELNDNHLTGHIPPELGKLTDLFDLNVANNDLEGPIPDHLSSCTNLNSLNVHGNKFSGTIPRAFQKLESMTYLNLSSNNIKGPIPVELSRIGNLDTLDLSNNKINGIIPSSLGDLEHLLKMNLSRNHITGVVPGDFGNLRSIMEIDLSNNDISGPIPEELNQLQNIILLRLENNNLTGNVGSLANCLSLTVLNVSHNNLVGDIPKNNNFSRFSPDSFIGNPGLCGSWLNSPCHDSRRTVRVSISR

[13] = target: T3, ERL1^LRR, extracellular LRR domain of ER-LIKE1 (ERL1) (Arabidopsis thaliana, UniProt C0LGW6 24-580); test: pull-down
T3 sequence: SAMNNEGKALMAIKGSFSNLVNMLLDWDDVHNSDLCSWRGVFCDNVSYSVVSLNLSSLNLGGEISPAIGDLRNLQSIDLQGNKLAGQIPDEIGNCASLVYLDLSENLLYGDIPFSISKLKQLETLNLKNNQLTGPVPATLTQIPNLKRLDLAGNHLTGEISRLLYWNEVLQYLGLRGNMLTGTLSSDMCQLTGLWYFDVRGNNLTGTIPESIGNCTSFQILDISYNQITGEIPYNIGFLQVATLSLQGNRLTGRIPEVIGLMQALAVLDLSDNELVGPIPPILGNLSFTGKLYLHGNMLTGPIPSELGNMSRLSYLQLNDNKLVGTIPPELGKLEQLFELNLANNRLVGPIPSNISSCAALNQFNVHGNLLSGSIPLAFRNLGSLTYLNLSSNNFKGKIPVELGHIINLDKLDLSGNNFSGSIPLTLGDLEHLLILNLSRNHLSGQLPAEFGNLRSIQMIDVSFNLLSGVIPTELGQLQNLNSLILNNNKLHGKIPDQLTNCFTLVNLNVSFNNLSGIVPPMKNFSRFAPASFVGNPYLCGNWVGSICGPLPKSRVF

[14] = target: T4, ERL2^LRR, extracellular LRR domain of ERL2 (Arabidopsis thaliana, UniProt Q6XAT2 28-580); test: pull-down
T4 sequence: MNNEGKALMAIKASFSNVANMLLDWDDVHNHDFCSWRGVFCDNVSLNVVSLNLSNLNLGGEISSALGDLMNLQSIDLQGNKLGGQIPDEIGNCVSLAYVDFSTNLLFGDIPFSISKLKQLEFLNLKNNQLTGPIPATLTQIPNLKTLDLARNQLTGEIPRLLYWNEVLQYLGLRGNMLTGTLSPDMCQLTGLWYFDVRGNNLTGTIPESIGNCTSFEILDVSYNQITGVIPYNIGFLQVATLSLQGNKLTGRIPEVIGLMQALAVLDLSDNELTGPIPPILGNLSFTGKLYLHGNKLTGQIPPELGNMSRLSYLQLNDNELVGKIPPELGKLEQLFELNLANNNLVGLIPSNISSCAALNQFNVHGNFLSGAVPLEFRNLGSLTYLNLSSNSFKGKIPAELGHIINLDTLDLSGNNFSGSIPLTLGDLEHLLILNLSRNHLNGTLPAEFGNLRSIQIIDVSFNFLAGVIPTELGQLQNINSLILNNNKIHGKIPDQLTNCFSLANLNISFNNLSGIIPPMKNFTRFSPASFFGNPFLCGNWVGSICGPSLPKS

ER^LRR–TMM^LRR complex [15] = target: T5, ER^LRR–TMM^LRR complex (Arabidopsis thaliana, UniProt Q42371;Q9SSD1); test: pull-down
T5 sequence 1: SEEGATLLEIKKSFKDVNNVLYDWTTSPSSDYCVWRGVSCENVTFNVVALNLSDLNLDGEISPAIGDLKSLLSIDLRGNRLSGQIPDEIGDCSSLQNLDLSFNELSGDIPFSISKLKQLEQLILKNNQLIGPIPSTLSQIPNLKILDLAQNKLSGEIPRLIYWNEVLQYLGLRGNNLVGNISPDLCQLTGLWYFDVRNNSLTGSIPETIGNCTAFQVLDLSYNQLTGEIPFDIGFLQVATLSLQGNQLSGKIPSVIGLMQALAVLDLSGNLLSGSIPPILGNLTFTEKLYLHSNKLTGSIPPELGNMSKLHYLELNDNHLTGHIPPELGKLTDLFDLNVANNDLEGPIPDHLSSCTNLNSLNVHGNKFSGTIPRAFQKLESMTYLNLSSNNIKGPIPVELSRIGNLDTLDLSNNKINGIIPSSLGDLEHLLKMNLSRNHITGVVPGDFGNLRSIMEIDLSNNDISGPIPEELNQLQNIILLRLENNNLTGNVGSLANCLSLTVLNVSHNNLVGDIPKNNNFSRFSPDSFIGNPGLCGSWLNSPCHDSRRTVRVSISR
T5 sequence 2: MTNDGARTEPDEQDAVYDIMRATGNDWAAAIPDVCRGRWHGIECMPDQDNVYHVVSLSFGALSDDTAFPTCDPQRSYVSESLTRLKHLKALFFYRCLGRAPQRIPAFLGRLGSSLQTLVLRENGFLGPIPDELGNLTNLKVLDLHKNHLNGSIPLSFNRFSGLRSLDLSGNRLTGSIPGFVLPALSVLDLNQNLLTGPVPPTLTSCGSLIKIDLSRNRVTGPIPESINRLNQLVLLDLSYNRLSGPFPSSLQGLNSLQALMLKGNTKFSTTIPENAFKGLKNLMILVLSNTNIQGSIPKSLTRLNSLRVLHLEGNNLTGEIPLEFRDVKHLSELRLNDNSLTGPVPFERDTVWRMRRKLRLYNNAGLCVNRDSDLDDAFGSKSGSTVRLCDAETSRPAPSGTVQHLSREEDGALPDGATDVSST

[16] = target: T3, ERL1^LRR, extracellular LRR domain of …; test: ITC

EPFL4: EPF family growth regulatory peptide, residues 59–109 (PGSSPPTCRSKCGKCQPCKPVHVPIQPGLSMPLEYYPEAWRCKCGNKLFMP)
interaction with ER^LRR in pull-down (ER^LRR [1]): interacted strongly | interaction with ERL1^LRR in pull-down (ERL1^LRR [2]): interacted strongly | interaction with ERL2^LRR in pull-down (ERL2^LRR [3]): interacted strongly | interaction with ER^LRR alone in gel filtration (ER^LRR [4]): interacted strongly | interaction with ERL1^LRR alone in gel filtration (ERL1^LRR [5]): interacted strongly | interaction with ERL2^LRR alone in gel filtration (ERL2^LRR [6]): interacted strongly

EPFL8: EPF family peptide, residues 46–99 (MGSEPPVCATKCRNCKPCLPYLFDIRGAHDDDDDSEPYYPVKWICRCRDRVFEP)
interaction with ERL1^LRR in the absence of TMM^LRR (ERL1^LRR [7]): interacted

EPFL9: EPF family peptide, residues 58–102, promotes stomatal development (IGSTAPTCTYNECRGCRYKCRAEQVPVEGNDPINSAYHYRCVCHR)
interaction with ERL1^LRR alone in gel filtration (ERL1^LRR [5]): weak interaction | interaction with ERL1^LRR–TMM^LRR in gel filtration (comigration) (ERL1^LRR–TMM^LRR complex [8]): much more EPFL9 was shifted to a higher-molecular-weight species and comigrated with the complex | competition: amount of ER^LRR–TMM^LRR pulled down by EPF2 or EPF1 (ER^LRR–TMM^LRR complex [9]): gradually decreased the amount | competition: amount of ERL1^LRR–TMM^LRR pulled down by EPF2 or EPF1 (ERL1^LRR–TMM^LRR complex [10]): gradually decreased the amount

B1: EPFL6 (CHALLAH, CHAL) peptide, residues 106–156 (peptide)
chain: LGSSPPRCSSKCGRCTPCKPVHVPVPPGTPVTAEYYPEAWRCKCGNKLYMP
binding result (ERL1^LRR–TMM^LRR complex [11]): binds | binding result [12]: binds | binding result [13]: binds | binding result [14]: binds

IGSTAPTCTYNECRGCRYKCRAEQVPVEGNDPINSAYHYRCVCHR [EPFL9 (STOMAGEN) peptide, residues 58–102]
binding result (ER^LRR–TMM^LRR complex [15]): binds | fold lower affinity than for ERL1^LRR–TMM^LRR [16]: ~10 fold | Kd (ERL1^LRR–TMM^LRR complex [11]): 4 µM

Reference: publication PMC5458759 (Genes & Development, 2017)
